ChEMBL document CHEMBL1145990, “Synthesis and in vitro antitumor activity of phenanthrolin-7-one derivatives, analogues of the marine pyridoacridine alkaloids ascididemin and meridine: structure-activity relationship” (J Med Chem, 2003)

Assays:
U373 MG = assay: In vitro antitumor effects against human U-373MG cell lines.; format: functional, cell-based, U-373MG ATCC
Summary of the method: (§1)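 Cells grown at 37°C in sealed dishes in MEM with 5% FCS, seeded at 40000 cells/mL and allowed 24 h to plate. Six concentrations from 10 µM to 0.1 nM were tested. Growth was read by MTT reduction to formazan at 570 nm (630 nm reference), in sextuplicate. IC50 is the concentration giving 50% growth inhibition versus control, as the mean of three independent assays.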

A-427 = assay: In vitro antitumor effects against human A-427 cell lines.; format: functional, cell-based; summary of the method: as §1
Mus musculus = assay: Maximum tolerated dose following single i.p. injection to B6D2F1/jico mice.; format: functional
Summary of the method: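 Healthy non-tumour-bearing B6D2F1 mice given one acute intraperitoneal dose at 5, 10, 20, 40, 80 or 160 mg/kg. Three mice per dose group. Survival and body weight recorded for up to 28 days after injection. MTD taken as the highest dose tolerable acutely.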

U-87 MG = assay: In vitro antitumor effects against human U87MG cell lines.; format: functional, cell-based, U-87MG ATCC; summary of the method: as §1
A549 = assay: In vitro antitumor effects against human A-549 cell lines.; format: functional, cell-based; summary of the method: as §1
LoVo = assay: In vitro antitumor effects against human LoVo cell lines.; format: functional, cell-based; summary of the method: as §1
HCT-15 = assay: In vitro antitumor effects against human HCT-15 cell lines.; format: functional, cell-based; summary of the method: as §1
MCF7 = assay: In vitro antitumor effects against human MCF-7 cell lines.; format: functional, cell-based; summary of the method: as §1
T47D = assay: In vitro antitumor effects against human T-47D cell lines.; format: functional, cell-based; summary of the method: as §1
PC-3 = assay: In vitro antitumor effects against human PC-3 cell lines.; format: functional, cell-based; summary of the method: as §1
J82 = assay: In vitro antitumor effects against human J82 cell lines.; format: functional, cell-based; summary of the method: as §1
SW1088 = assay: In vitro antitumor effects against human SW 1088 cell lines.; format: functional, cell-based
T-24 = assay: In vitro antitumor effects against human T24 cell lines.; format: functional, cell-based; summary of the method: as §1

SMILES | IC50 (U373 MG) | IC50 (A-427) | MTD (Mus musculus) | IC50 (U-87 MG) | IC50 (A549) | IC50 (LoVo) | IC50 (HCT-15) | IC50 (MCF7) | IC50 (T47D) | IC50 (PC-3) | IC50 (J82) | IC50 (SW1088) | IC50 (T-24)
COc1ccc2c(n1)C(=O)c1ncc(OC)c3ccnc-2c13 | 0.8 µM | 0.5 µM | >160 mg/kg | 0.7 µM | 0.8 µM | 0.6 µM | 0.6 µM | 0.5 µM | 1 µM | 1 µM | 8 µM | 0.5 µM | 0.6 µM
O=C1c2nccc(O)c2-c2nccc3ccnc1c23 | 6 µM | 6 µM | 10 mg/kg | 8 µM | 6 µM | 5 µM | 6 µM | 5 µM | 6 µM | > 10 µM | 6 µM | 6 µM | 8 µM
COc1ccnc2c1-c1nccc3ccnc(c13)C2=O | 0.1 µM | 0.07 µM | 5 mg/kg | 0.1 µM | 0.3 µM | 0.3 µM | 0.1 µM | 0.2 µM | 3 µM | 0.9 µM | 2 µM | 2 µM | 0.3 µM
COc1cnc2c3c(nccc13)-c1ncccc1C2=O | 0.6 µM | 0.5 µM | >160 mg/kg | 0.3 µM | 0.5 µM | 5 µM | 0.7 µM | 0.4 µM | 7 µM | 0.5 µM | 4 µM | 0.3 µM | 0.5 µM
COc1ccc2c(n1)-c1nccc3ccnc(c13)C2=O | 5 µM | 6 µM | >160 mg/kg | 6 µM | 9 µM | > 10 µM | 6 µM | 5 µM | 6 µM | 6 µM | 5 µM | 5 µM | 5 µM
COc1ccnc2c1C(=O)c1ncc(OC)c3ccnc-2c13 | 2 µM | 0.8 µM | 80 mg/kg | 0.8 µM | 5 µM | 0.8 µM | 3 µM | 2 µM | 5 µM | 0.8 µM | 5 µM | 3 µM | 2 µM
O=C1c2ncccc2-c2nccc3ccnc1c23 | 4 µM | 0.7 µM | 10 mg/kg | 6 µM | 3 µM | 2 µM | 0.6 µM | 0.6 µM | 0.8 µM | 0.9 µM | 5 µM | 5 µM | 0.8 µM
COc1cnc2c3c(nccc13)-c1cccnc1C2=O | 0.07 µM | 0.07 µM | >160 mg/kg | 0.05 µM | 0.05 µM | 0.7 µM | 0.09 µM | 0.06 µM | 6 µM | 0.08 µM | 0.8 µM | 0.08 µM | 0.06 µM
O=C1c2c(Cl)ccnc2-c2nccc3ccnc1c23 | 4 µM | 0.7 µM | 20 mg/kg | 0.8 µM | 0.8 µM | 1 µM | 1 µM | 0.6 µM | 1 µM | 5 µM | 4 µM | 4 µM | 3 µM
COc1cc(OC)c2c(n1)C(=O)c1nccc3ccnc-2c13 | 6 µM | 5 µM | 40 mg/kg | 5 µM | 6 µM | 4 µM | 5 µM | 5 µM | 5 µM | 6 µM | 5 µM | 5 µM | 6 µM
COc1ccnc2c1-c1nccc3c(OC)cnc(c13)C2=O | 0.007 µM | 0.006 µM | 20 mg/kg | 0.008 µM | 0.005 µM | 0.008 µM | 0.04 µM | 0.03 µM | 0.06 µM | 0.04 µM | 0.2 µM | 0.008 µM | 0.009 µM
CN(C)c1cc(Cl)nc2c1-c1nccc3ccnc(c13)C2=O | 6 µM | 6 µM | 40 mg/kg | 6 µM | > 10 µM | 5 µM | 5 µM | 6 µM | 4 µM | > 10 µM | 5 µM | 5 µM | 6 µM
CN(C)c1ccnc2c1-c1nccc3ccnc(c13)C2=O | 1 µM | 0.9 µM | 10 mg/kg | 2 µM | 1 µM | 2 µM | 2 µM | 0.9 µM | 4 µM | 4 µM | 4 µM | 5 µM | 1 µM
COc1cnc2c3c(nccc13)-c1c(N(C)C)ccnc1C2=O | 5 µM | 3 µM | >160 mg/kg | 3 µM | 3 µM | 3 µM | 3 µM | 4 µM | 4 µM | 6 µM | 6 µM | 6 µM | 5 µM
COc1ccnc2c1C(=O)c1nccc3ccnc-2c13 | 0.8 µM | 0.8 µM | 10 mg/kg | 4 µM | 0.8 µM | 0.9 µM | 0.8 µM | 0.6 µM | 0.4 µM | 0.6 µM | 3 µM | 0.9 µM | 0.7 µM
COc1ccc2c(n1)C(=O)c1nccc3ccnc-2c13 | 6 µM | 6 µM | 40 mg/kg | 6 µM | 9 µM | 5 µM | 6 µM | 5 µM | 6 µM | 6 µM | 5 µM | 5 µM | 6 µM
O=C1c2cccnc2-c2nccc3ccnc1c23 | 0.8 µM | 7 µM | 10 mg/kg | 0.5 µM | 0.8 µM | 2 µM | 0.9 µM | 0.2 µM | 0.7 µM | 5 µM | 5 µM | 4 µM | 0.3 µM
